Data on 1 compound can be found in ChEMBL document CHEMBL3992522, “Antileishmanial Activity of Pyrazolopyridine Derivatives and Their Potential as an Adjunct Therapy with Miltefosine” (J Med Chem, 2017).

The test system of data set [1] is Leishmania donovani. Kind of data set: Antileishmanial activity against Leishmania donovani MHOM/IN/80/DD8 amastigote forms harboring luciferase gene infected in mouse J774 cells at 25 uM after 72 hrs by Steady-Glo reagent based luminescence assay relative to control. The class given is functional. The note with it: MHOM/IN/80/DD8, J774, 72 h, read-out: GI. The procedure, abridged:
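Stationary-phase luciferase-expressing Dd8 promastigotes infected into J774 macrophages (4×10^4/mL seeded, 24 h, 37 °C, 5% CO2) at 1:8 macrophage:parasite for 24 h. Non-internalised parasites washed off. Compounds added at 50 and 25 µM in RPMI/10% FBS for 72 h. Lysis with Steady-Glo luciferin reagent plus PBS, luminescence read. Inhibition relative to untreated infected controls.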

Data set [2] relates to Leishmania donovani. Description: Antileishmanial activity against Leishmania donovani MHOM/IN/80/DD8 promastigote forms harboring luciferase gene after 72 hrs by Steady-Glo reagent based luminescence assay. It is filed as functional. The note with it: MHOM/IN/80/DD8, 72 h. The gist of the method:
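Exponential-phase Dd8-Luc promastigotes at 1×10^6/mL in M199 with 10% FBS, 24 °C, given 50 and 25 µM for 72 h. Vehicle 0.1% DMSO. Steady-Glo added 1:1, luminescence (RLU) read. IC50 from four-parameter Hill regression, derived only where inhibition exceeded 90%. Means of at least three independent experiments.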

Data set [3] has as its system Leishmania donovani. Description: Antileishmanial activity against Leishmania donovani MHOM/IN/80/DD8 amastigote forms harboring luciferase gene infected in mouse J774 cells after 72 hrs by Steady-Glo reagent based two fold dilution assay. The class given is functional. The conditions noted are these: MHOM/IN/80/DD8, 72 h. The procedure, abridged: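 Promastigotes or J774-resident amastigotes treated 72 h with six two-fold dilutions from 200 µM down to 6.25 µM. Luciferase RLU fitted by four-parameter Hill non-linear regression to derive the […] inhibitory concentration (MIC).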

A short description of data set [4]: Cytotoxicity against African green monkey Vero cells assessed as cell viability up to 200 uM after 72 hrs by MTT assay relative to control. It is filed as cell-based. The conditions noted are these: chlorocebus sabaeus, read-out: Activity. A general note: Tetrazolium dyes change colour on reduction, which living cells bring about.
Data set [5] deals with Leishmania donovani. Kind of data set: Antileishmanial activity against Leishmania donovani MHOM/IN/80/DD8 promastigote forms harboring luciferase gene at 7.19 uM up to 72 hrs by MTT assay relative to control. The class given is functional. The conditions noted are these: MHOM/IN/80/DD8, 72 h.
Data set [6] has as its system Leishmania donovani. Description: Antileishmanial activity against Leishmania donovani amastigote forms infected in Balb/c mouse assessed as inhibition of parasitic burden in liver at 50 mg/kg, ip administered for 5 consecutive days measured on day 7 post last treatment by Giemsa staining based assay relative to control. The note with it: 168 h. It is filed as functional.

The subject of data set [7] is Leishmania donovani. Description: Antileishmanial activity against Leishmania donovani amastigote forms infected in Balb/c mouse assessed as inhibition of parasitic burden in spleen at 100 mg/kg, ip administered for 5 consecutive days measured on day 7 post last treatment by Giemsa staining based assay relative to control. It is filed as functional. The note with it: 168 h.

For data set [8], the system named is Leishmania donovani. Kind of data set: Antileishmanial activity against Leishmania donovani amastigote forms infected in Balb/c mouse assessed as inhibition of parasitic burden in liver at 200 mg/kg, ip administered for 5 consecutive days measured on day 7 post last treatment by Giemsa staining based assay relative to control. It is filed as functional. The conditions noted are these: Leishmania donovani, ip, 168 h.

Data set [9] relates to Leishmania donovani. Kind of data set: Antileishmanial activity against Leishmania donovani amastigote forms infected in Balb/c mouse assessed as inhibition of parasitic burden in spleen at 50 mg/kg, ip administered for 5 consecutive days measured 1 week post last treatment by Giemsa staining based assay relative to control. The conditions noted are these: 168 h. The class given is functional.

Data set [10] concerns Leishmania donovani. Description: Antileishmanial activity against Leishmania donovani amastigote forms infected in Balb/c mouse assessed as reduction in liver weight at 12.5 to 200 mg/kg, ip administered for 5 consecutive days. It is filed as functional, organism-based.
The subject of data set [11] is Leishmania donovani. Description: Antileishmanial activity against Leishmania donovani amastigote forms infected in Balb/c mouse assessed as reduction in liver weight at 12.5 to 200 mg/kg, ip administered for 5 consecutive days co-treated with 5 to 25 mg/kg, po miltefosine. The class given is functional, organism-based.
For data set [12], the system named is Mus musculus. Kind of data set: Increase in TNFalpha level in Balb/c mouse splenocytes infected with Leishmania donovani amastigote forms at 25 mg/kg, ip co-treated with 5 mg/kg, po miltefosine administered for 5 consecutive days measured on day 7 post last treatment by sandwich ELISA relative to control. The class given is functional. The gist of the method: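 BALB/c mice infected with L. donovani (15 days); treatment for 5 consecutive days, test compound i.p. in 8% DMSO/water, miltefosine oral in TDW; sacrificed day 4 and day 7 post-treatment, n = 5 per group. Splenocytes (2×10^6) cultured 72 h in phenol red-free RPMI 1640 with 5 μg/mL SLA; supernatant cytokines by sandwich ELISA.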

The subject of data set [13] is Mus musculus. Description: Decrease in TGFbeta level in Balb/c mouse splenocytes infected with Leishmania donovani amastigote forms at 25 mg/kg, ip co-treated with 5 mg/kg, po miltefosine administered for 5 consecutive days measured on day 4 post last treatment by sandwich ELISA relative to control. The class given is functional. The gist of the method:
(§1)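 Splenocytes (2×10^6) from treated infected BALB/c mice taken on day 4 or 7 post-treatment. Cultured in phenol-red-free RPMI 1640 with 5 μg/mL soluble L. donovani antigen for 72 h at 37 °C, 5% CO2. Supernatant cytokines measured by sandwich ELISA against a standard curve. Mean ± SD, n = 5 mice per group, three independent experiments.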

In data set [14] the test system is Mus musculus. Kind of data set: Decrease in TGFbeta level in Balb/c mouse splenocytes infected with Leishmania donovani amastigote forms at 25 mg/kg, ip co-treated with 5 mg/kg, po miltefosine administered for 5 consecutive days measured on day 7 post last treatment by sandwich ELISA relative to control. It is filed as functional. The procedure, abridged:
as §1
A general note: In an ELISA, binding on a coated surface is turned into a signal by an enzyme label.

Data set [15] deals with Mus musculus. Description: Decrease in IL-10 level in Balb/c mouse splenocytes infected with Leishmania donovani amastigote forms at 25 mg/kg, ip co-treated with 5 mg/kg, po miltefosine administered for 5 consecutive days measured on day 7 post last treatment by sandwich ELISA relative to control. The class given is functional. The gist of the method: as §1
For data set [16], the system named is Leishmania donovani. Kind of data set: Induction of apoptosis in Leishmania donovani MHOM/IN/80/DD8 promastigote forms assessed as early apoptotic cells at 50 uM after 48 hrs by Annexin V-FITC/propidium iodide staining based flow cytometry (reference value: 7.41%). It is filed as functional. On the technique in general: Flow cytometry measures light scatter and fluorescence of single cells or particles in a stream.

Data set [17] deals with Mus musculus. Description: Increase in iNOS-mediated NO generation in Balb/c mouse splenocytes infected with Leishmania donovani amastigote forms at 50 mg/kg, ip for 5 consecutive days measured on day 4 and 7 post last treatment followed by soluble Leishmania donovani promastigote antigen-stimulation for 72 hrs by Griess assay relative to control. The class given is functional. The procedure, abridged: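 Splenocytes from treated infected BALB/c mice (5-day regimen, i.p. test compound, oral miltefosine; n = 5) isolated day 4 and day 7 post-treatment. Cultured in phenol red-free RPMI 1640 with 5 μg/mL SLA for 72 h at 37 °C, 5% CO2. Supernatant nitrite measured by Griess assay at 540 nm against a sodium nitrite standard curve.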

Data set [18] in a line: Apparent volume of distribution in Swiss mouse at 50 mg/kg, po by LC-MS/MS analysis. It is filed as ADME, organism-based. The conditions noted are these: in vivo.
For data set [19], the system named is Leishmania donovani. Kind of data set: Antileishmanial activity against Leishmania donovani amastigote forms infected in Balb/c mouse assessed as inhibition of parasitic burden in liver at 25 mg/kg, ip administered for 5 consecutive days measured on day 7 post last treatment by Giemsa staining based assay relative to control. The note with it: 168 h.
The test system of data set [20] is Mus musculus. Description: Restoration of T cell proliferation in Balb/c mouse splenocytes infected with Leishmania donovani amastigote forms at <25 mg/kg, ip administered for 5 consecutive days measured on day 4 and 7 post last treatment followed by soluble Leishmania donovani promastigote antigen-stimulation for 72 hrs by MTT assay relative to control.

Converted amounts (≈) assume the structure as drawn. The source made the active and inactive calls.

With `COc1ccc(C2C3=C(CCC3=O)Nc3c2c(-c2c[nH]c4ccccc24)nn3-c2ccc(Cl)c(Cl)c2)cc1OC` (stereo not given), the inhibition of growth at 25 µM in the data set with Leishmania donovani [1] is 96.8%. Further, in the data set with Leishmania donovani [2], half-maximal inhibition (IC50) was put at 7.19 µM. For the same compound, the MIC against Leishmania donovani [3] is 50 µM (≈ 28.6 µg/mL). Besides, in data set [4], the viability at 72 h was greater than 95%. The same compound came in with an inhibition at 7.19 µM in the data set on Leishmania donovani [5] greater than 95%. In addition, the inhibition in vivo at 50 mg/kg in the data set with Leishmania donovani [6] and with Leishmania donovani [9] was greater than 93% each time. The inhibition in vivo at 100 mg/kg in the data set with Leishmania donovani [7] came out at 90%. Moreover, in the data set on Leishmania donovani [8], the inhibition in vivo at 200 mg/kg was 93%. Moreover, the result in the data set on Leishmania donovani [10] and with Leishmania donovani [11] was Active. Besides, the figures for the “fold change (FC)” value with Mus musculus [12], with Mus musculus [17] and with Mus musculus [20] were 7.3, 4.7 and 2.2 - 3.4, respectively. Also, the entries for the “inhibition (INH)” value in the data set on Mus musculus [13], in the data set with Mus musculus [14] and in the data set with Mus musculus [15] were 88%, 93% and 94%, respectively. For the same compound, the Activity with Leishmania donovani [16] was determined as 11.6%. For the same compound, the Vd/F in data set [18] is 19.6 L/kg. Further, the inhibition in vivo at 25 mg/kg with Leishmania donovani [19] was greater than 48%.

In general, IC50 refers to the concentration that gives 50% inhibition. As a reminder, the MIC is the smallest concentration in the dilution series that meets the test's criterion for growth inhibition. What is called inhibition is the relative decrease from the control value, in per cent. As usually defined, the inhibition in vivo is the change of the read-out against control, counted positive when it falls. In general, Vd/F refers to the apparent distribution volume after extravascular dosing.
